Assay results from different studies.
Lines come from different studies, so protocols differ.
Target: Tyrosine-protein kinase ABL2 (ABL2, Homo sapiens, UniProt P42684)

C1=C/COCc2cc(ccc2OCCN2CCCC2)Nc2nccc(n2)-c2cccc(c2)COC/1
remaining binding (binding; 0.1 µM): 74%

COc1ccc2oc(-c3ccc4nc(N)oc4c3)c/c(=N\c3ccccc3NC(=O)CCN)c2c1
remaining binding (binding; 1 µM): 101%

COc1ccc2[nH]c3c4[nH]c5ccc(OC)cc5c4c4c(c3c2c1)C(=O)NC4=O
remaining binding (binding; competition with immobilised ligand; 1 µM): 82%

C#Cc1cc(-c2cc(Nc3nc(N[C@@H](C)c4ccc(F)cn4)ncc3Cl)n[nH]2)ccc1C=O
inhibition (enzyme activity; inhibitor; 0.2 µM): 26.4%

CO[C@@H]1[C@H](N(C)C(=O)c2ccccc2)C[C@H]2O[C@]1(C)n1c3ccccc3c3c4c(c5c6ccccc6n2c5c31)C(=O)NC4
inhibition (enzyme activity; inhibitor; 1 µM): 17%

CCCCC(=O)Nc1ccc(-c2ccc3ncn(CCC)c(=O)c3c2)cn1
remaining binding (binding; competition with immobilised ligand; 0.5 µM): 100%

CC#CC(=O)N1CCC[C@H]1c1nc(-c2ccc(C(=O)Nc3ccccn3)cc2)c2c(N)nccn12
inhibition (enzyme activity; inhibitor; 1 µM): 10%

Cc1ccc(NC(=O)c2ccnc(C(F)(F)F)c2)cc1-c1cc(OCCO)nc(N2CCOCC2)c1
remaining binding (binding; competition with immobilised ligand; 1 µM): 99%
